Test results taken from ChEMBL document CHEMBL1158469 (J Med Chem, 2009).
Activity calls are given as the source filed them. The rule behind the calls is not given here.

Key:
Bcl-2-related protein A1 = target: T1, Bcl-2-related protein A1 (Homo sapiens, UniProt Q16548); test: Displacement of F-BakBH3 from Bfl-1 by fluorescence polarization assay
T1 sequence (Q16548 whole entry): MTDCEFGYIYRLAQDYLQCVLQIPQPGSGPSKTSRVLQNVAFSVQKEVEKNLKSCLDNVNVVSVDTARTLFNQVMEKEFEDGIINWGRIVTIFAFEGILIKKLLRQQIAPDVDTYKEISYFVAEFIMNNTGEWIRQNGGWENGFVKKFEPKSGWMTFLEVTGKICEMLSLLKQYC

NCI-H460 = test: Cytotoxicity against human H460 cells assessed as cell viability after 72 hrs by ATP-LITE assay; assay type: functional, cell-based; conditions: NCI-H460, 72 h
Procedure, shortened: (§1)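 ATP-LITE viability readout. Seeded 24 h before dosing (H460, H1299 at 2000 cells/well; PC3 at 3000 cells/well) in 12F2 or RPMI1640 with 5 mM L-glutamine, 5% FBS and pen/strep. Fresh 5% medium added, then compounds in 0.1% DMSO final. Viability read after 72 h treatment and normalized to DMSO-treated cells.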

[1] = Cytotoxicity against human PC3-ML cells assessed as cell viability after 72 hrs by ATP-LITE assay; assay type: functional, cell-based; procedure, shortened: as §1
[2] = Induction of apoptosis in human RS11846 cells after 1 to 2 days by FITC-annexin V and propidium iodide assay; assay type: functional, cell-based
[3] = Induction of apoptosis in human BP3 cells after 1 to 2 days by FITC-annexin V and propidium iodide assay; assay type: functional, cell-based
[4] = Chemical stability after 60 days at room temperature by HPLC/LC-MS analysis; assay type: physicochemical; conditions: 1440 h
Procedure, shortened: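 Solid compounds stored in air at room temperature for 60 days. Stability followed by HPLC combined with LC-MS.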

[5] = Stability in rat plasma after 1 hr at 37.5 degC; assay type: ADME, cell-free; conditions: read-out: Stability
Procedure, shortened: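 Compound incubated in rat plasma for 1 h; percentage of parent remaining was reported.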

[6] = Stability in rat liver microsome at 4 uM after 1 hr; assay type: ADME; conditions: liver microsomes, read-out: Stability
Procedure, shortened: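 Compound incubated for 1 h in rat microsomal preparations; percentage of parent remaining was reported.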

[7] = Membrane permeability assessed as drug permeation at 100 uM at pH 7.2 after 8 hrs by PAMPA; assay type: ADME; conditions: pH 7.2, 8 h
Mus musculus [8] = test: Reduction of spleen weight in human Bcl2 expressing B6 transgenic mouse at 72 umol/kg, ip administered as single dose after 24 hrs; assay type: functional; parameters: scale not given: the % may be the effect or the level left
Procedure, shortened: (§2)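 Age- and sex-matched B6Bcl2 transgenic mice (human BCL-2/IgH minigene, B cells accumulating in spleen), free of aggressive lymphoma. Single ip injection at 72 μmol/kg in 500 μL ethanol:Cremophor EL:saline 10:10:80; controls got vehicle alone. Killed with Avertin after 24 h and spleen weighed. Shrinkage expressed as percentage of maximum spleen-weight reduction.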

Mus musculus [9] = test: Induction of spleen weight shrinkage in human Bcl2 expressing B6 transgenic mouse at 72 umol/kg, ip administered as single dose after 24 hrs; assay type: functional; procedure, shortened: as §2
Mus musculus [10] = test: Toxicity in human Bcl2 expressing B6 transgenic mouse administered as single dose at 72 umol/kg, ip after 24 hrs; assay type: organism-based; conditions: in vivo
[11] = target: Bcl-2-like protein 1 (Homo sapiens) (UniProt Q07817); test: Inhibition of Bcl-xL at 200 uM by 1D 1H NMR binding assay
Chain of Bcl-2-like protein 1 (Homo sapiens) (Q07817 whole entry): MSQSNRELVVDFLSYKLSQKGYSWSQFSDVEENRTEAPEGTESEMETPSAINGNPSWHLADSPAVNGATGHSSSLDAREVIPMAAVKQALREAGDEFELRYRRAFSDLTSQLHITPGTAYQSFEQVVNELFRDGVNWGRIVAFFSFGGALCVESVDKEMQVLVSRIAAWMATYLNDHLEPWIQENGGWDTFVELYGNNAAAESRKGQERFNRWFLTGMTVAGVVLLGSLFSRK

[12] = Cytotoxicity against wild type mouse fibroblast assessed as induction of cell death at 10 uM by FITC-annexin V and propidium iodide assay; assay type: cell-based
Procedure, shortened: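 Wild-type MEFs seeded at half a million per well in DMEM with 10% FCS. Next day compound added at 0, 2.5, 5.0, 7.5 or 10 μM. On the following day, floating and trypsinized adherent cells were pooled and stained with Annexin V-FITC and PI in binding buffer. Analyzed by flow cytometry, with double-negative cells counted as viable.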

Mus musculus [13] = test: Reduction of spleen weight in human Bcl2 expressing B6 transgenic mouse at 42 umol/kg, ip administered as single dose after 24 hrs; assay type: functional; parameters: scale not given: the % may be the effect or the level left
Mus musculus [14] = test: Gastrointestinal toxicity in human Bcl2 expressing B6 transgenic mouse at 50 mg/kg, ip administered as single dose after 24 hrs; assay type: organism-based; parameters: dose 50 mg/kg, route intraperitoneal; conditions: in vivo
Mus musculus [15] = test: Toxicity in BALB/c mouse assessed as mortality at 100 mg/kg, ip administered as single dose after 14 days; assay type: organism-based; parameters: dose 100 mg/kg, route intraperitoneal; conditions: in vivo, 336 h
Mus musculus [16] = test: Toxicity in BALB/c mouse assessed as recovery of weight loss administered as single ip dose after 14 days; assay type: organism-based; conditions: in vivo, 336 h
Procedure, shortened: (§3)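 Tolerability study in five mice given a single ip dose of 100, 75, 50 or 25 mg/kg. Animals observed for 14 days, recording body weight loss as morbidity and mortality.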

Mus musculus [17] = test: Toxicity in mouse assessed as reduction of spleen weight at 42 mg/kg, ip; assay type: organism-based; parameters: dose 42 mg/kg, route intraperitoneal; conditions: in vivo
Procedure, shortened: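 B6Bcl2 transgenic mice, six per group, given a single ip dose of 42 mg/kg (60 μmol/kg) in ethanol:Cremophor EL:saline 10:10:80; six vehicle-injected controls. Spleens weighed 24 h after injection. Data are means ± S.E. (n = 6).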

Mus musculus [18] = test: Toxicity in BALB/c mouse assessed as weight loss at 25 mg/kg, ip administered as single dose after 14 days; assay type: organism-based; parameters: dose 25 mg/kg, route intraperitoneal; conditions: in vivo, 336 h
Mus musculus [19] = test: Toxicity in BALB/c mouse assessed as mortality at 75 mg/kg, ip administered as single dose after 14 days; assay type: organism-based; parameters: dose 75 mg/kg, route intraperitoneal; conditions: in vivo, 336 h
Mus musculus [20] = test: Toxicity in BALB/c mouse assessed as mortality at 50 mg/kg, ip administered as single dose after 14 days; assay type: organism-based; parameters: dose 50 mg/kg, route intraperitoneal; conditions: in vivo, 336 h
Mus musculus [21] = test: Toxicity in BALB/c mouse assessed as mortality at 25 mg/kg, ip administered as single dose after 14 days; assay type: organism-based; parameters: dose 25 mg/kg, route intraperitoneal; conditions: in vivo, 336 h
Mus musculus [22] = test: Toxicity in BALB/c mouse assessed as weight loss at 75 mg/kg, ip after 5 days; assay type: organism-based; parameters: dose 75 mg/kg, route intraperitoneal; conditions: in vivo, 120 h; procedure, shortened: as §3
Mus musculus [23] = test: Toxicity in BALB/c mouse assessed as weight loss at 50 mg/kg, ip administered as single dose after 14 days; assay type: organism-based; parameters: dose 50 mg/kg, route intraperitoneal; conditions: in vivo, 336 h; procedure, shortened: as §3
Mus musculus [24] = test: Toxicity in human Bcl2 expressing B6 transgenic mouse assessed as gastrointestinal toxicity at 42 umol/kg, ip administered as single dose; assay type: organism-based; conditions: in vivo
Mus musculus [25] = test: Toxicity in human Bcl2 expressing B6 transgenic mouse assessed as weight loss at 42 umol/kg, ip administered as single dose; assay type: organism-based; conditions: in vivo
[26] = Cytotoxicity against human H1299 cells assessed as cell viability after 72 hrs by ATP-LITE assay; assay type: functional, cell-based; conditions: NCI-H1299, 72 h; procedure, shortened: as §1
[27] = Cytotoxicity against Bax/Bak double knockout mouse fibroblast assessed as induction of cell death at 10 uM by FITC-annexin V and propidium iodide assay; assay type: cell-based
Procedure, shortened: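 MEFs (wild-type and Bax/Bak double knockout) seeded at half a million per well in DMEM with 10% FCS; next day compound added at final 0, 2.5, 5.0, 7.5 and 10 μM. After about one day, floating and trypsinised adherent cells were pooled and stained with Annexin V-FITC and PI. Flow cytometry scored Annexin V-negative/PI-negative cells as viable.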

## Cc1cc2c(C(C)C)c(O)c(O)cc2c(O)c1-c1c(C)cc2c(C(C)C)c(O)c(O)cc2c1O [APOGOSSYPOL]
Bcl-2-related protein A1
  IC50: > 10 µM
NCI-H460
  EC50: 3.5 µM
[1]
  EC50: 10.4 µM
[2]
  EC50: 5 µM
[3]
  EC50: 4.7 µM
[4]
  Stability: Stable
[5]
  remaining at 1 h: 53%
[6]
  remaining at 1 h, 4 µM: 64%
[7]
  logPe: -7.16 log cm/s
Mus musculus [8]
  Activity: <=20%
Mus musculus [9]
  Activity: <=40%
Mus musculus [10]
  Activity: Non-toxic

## Cc1cc2c(C(=O)NCC(C)c3ccccc3)c(O)c(O)cc2c(O)c1-c1c(C)cc2c(C(=O)NCC(C)c3ccccc3)c(O)c(O)cc2c1O (centres undefined)
[11]
  Activity: Active
[12]
  Activity: 80%
[4]
  Stability: Stable
[5]
  remaining at 1 h: 96%
[6]
  remaining at 1 h, 4 µM: 76%
[7]
  logPe: -7.51 log cm/s
Mus musculus [8]
  Activity: 40%
Mus musculus [9]
  Activity: 85%
Mus musculus [13]
  Activity: 70%
Mus musculus [10]
  Activity: Toxic
Mus musculus [14]
  Activity: Toxic
Mus musculus [15]
  Activity: Non-toxic
Mus musculus [16]
  Activity: 80%
Mus musculus [17]
  Activity: Non-toxic
Mus musculus [18]
  Activity: Non-toxic
Mus musculus [19]
  Activity: Non-toxic
Mus musculus [20]
  Activity: Non-toxic
Mus musculus [21]
  Activity: Non-toxic
Mus musculus [22]
  Activity: Non-toxic
Mus musculus [23]
  Activity: <= 15%
Mus musculus [24]
  Activity: Non-toxic
Mus musculus [25]
  Activity: 7.8%

## Cc1cc2c(C(C)C)c(O)c(O)c(C=O)c2c(O)c1-c1c(C)cc2c(C(C)C)c(O)c(O)c(C=O)c2c1O [GOSSYPOL]
[11]
  Activity: Active
[26]
  EC50: 6 µM
NCI-H460
  EC50: 3 µM
[1]
  EC50: 3.1 µM
[2]
  EC50: 4.2 µM
[3]
  EC50: 1.42 µM
[12]
  Activity: Active
[27]
  Activity: Active
Mus musculus [8]
  Activity: <=20%
Mus musculus [9]
  Activity: <=40%
